# Shown are actives, neighbours in structure and some others; about 2.5% of the full set was active somewhere.
# Arr AP2 block: inhibitors of beta-arrestin/AP2 binding, primary screen, biochemical, GPCR trafficking, flow cytometry; beta-arrestin 1 C-terminal peptide binding to AP2 beta2-adaptin appendage (human); FITC-arrestin peptide / GST-AP2 beads; AP2 beta2 appendage carries R879A mutation; inhibition, % at 10 µM; 0.31% of 340,000 active; AID 504490, 2011;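 active = inhibition above a set limit, near 3 SD of compounds lacking own fluorescence, cut at about 54% in these data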;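 note: plate controls were DMSO wells for no effect and 5 µM unlabelled arrestin peptide for full effect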
#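 Material – GST-tagged AP2 beta2-adaptin appendage (R879A) on 4 µm glutathione beads · Probe or stimulus – fluorescein-tagged arrestin peptide at 50 nM final · Timing – 12 min plus 1 h, RT · Detection – bead flow cytometry, FITC channel · Read-out basis – inhibition as reduced fluorescein signal on beads, percent · Medium – PBS plus Tween 20 (0.05%) and BSA (0.1%)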
# B2AR ag: beta2AR agonists driving receptor internalization, primary screen, cell-based, FAP fluorogen, flow cytometry | Am2.2-beta2AR cells | AID 504454, 2011 | 0.43% of 340,000 active | response, % (no concentration beside the values) | Beta-2 adrenergic receptor (Homo sapiens), P07550;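 active = response above a set limit, near 3 SD of response in nonfluorescent compounds, cut at about 42% in these data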
# UHRF1 MBD2 ctr: UHRF1 methylated DNA binding inhibitors, primary screen, counter-screen for MBD2 inhibitor project, biochemical, TR-FRET, human UHRF1, single concentration | E3 ubiquitin-protein ligase UHRF1 (Homo sapiens), Q96T88 | UHRF1 binding to methylated oligo | inhibition, % at 4.4 µM | 0.75% of 370,000 active; in the data active = inhibition above about 21%;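 note: UHRF1 SRA domain binding a hemimethylated CpG hairpin DNA probe; 0% = median of test compound wells and 100% = reference inhibitor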
# Rin1 Abl inh: inhibitors of Rin1-Abl protein binding, primary screen, biochemical, TR-FRET | 0.4% of 360,000 active | AID 588664, 2011 | inhibition, % at 7.35 µM | Tyrosine-protein kinase ABL1 (Homo sapiens) + Ras and Rab interactor 1 (Homo sapiens), …; in the data active = inhibition above about 5%, passing the limit was not always enough
# MBD2 DNA inh: inhibitors of MBD2 binding to methylated DNA, primary screen, biochemical, TR-FRET, DNA-binding domain, human | MBD2 binding to methylated oligonucleotide | inhibition, % at 4.4 µM | 0.31% of 370,000 active; in the data active = inhibition above about 13%
# ABHD5-PLIN5 inh: ABHD5-PLIN5 interaction inhibitors, primary screen, cell lysate, split luciferase complementation, luminescence. Split G. princeps luciferase complementation, 4 h. 0.78% of 360,000 active. Perilipin-5 (Homo sapiens) + 1-acylglycerol-3-phosphate O-acyltransferase ABHD5 (Homo …. inhibition, % at 4 µM. AID 602281, 2012;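 active = inhibition above the mean inhibition across every tested compound plus 3 SD, cut at about 22% in these data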;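 note: 0% = DMSO only wells and the 100% control is not disclosed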
# Arr AP2 CP1: inhibitors of arrestin peptide binding to AP2, confirmation, biochemical, cherry pick 1, flow cytometry beads; shares compounds with Arr AP2 block; GST-AP2 beads, FITC arrestin peptide binding; GST-fused beta2-adaptin appendage, R879A mutant; inhibition, % at 10 µM; 2% of 1,300 active; AID 504908, 2011;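 active = inhibition above a set limit, roughly 3 SD of non-fluorescent compound noise, cut at about 38% in these data; inactive = inhibition at or below that limit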;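 note: loss of bead fluorescence from 50 nM FITC arrestin peptide bound to appendage; 0% = negative control wells and 100% = excess unlabelled arrestin peptide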
# GST-FITC bead: GST-fluorescein capture on glutathione beads, confirmation, artefact control for arrestin-AP2 inhibitor project, biochemical, cherry pick 1, flow cytometry; GST-fluorescein binding to GSH beads, fluorescence, counter-screen; 2% of 1,300 active; inhibition, % at 10 µM; shares compounds with Arr AP2 block;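 active = inhibition above 50%, about 3 SD of the inhibition seen with non-fluorescent compounds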;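 note: fluorescein maleimide labelled GST captured on 4 micron glutathione beads; higher means more loss of bead fluorescence from quenching or blocked binding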
# Numbers without * were called inactive; x = no result given.
SMILES,Arr AP2 block,B2AR ag,UHRF1 MBD2 ctr,Rin1 Abl inh,MBD2 DNA inh,ABHD5-PLIN5 inh,Arr AP2 CP1,GST-FITC bead
Cc1c(NC(=O)C2CCCN(S(=O)(=O)c3c(C(C)C)cc(C(C)C)cc3C(C)C)C2)c(=O)n(-c2ccccc2)n1C (centres undefined),x,x,-3,x,3,x,x,x
Cc1c(C(=O)NCCN2CCCC(O)C2)oc2c(F)cccc12 (centres undefined),58*,-6,0,2,0,-1,-11,-3
Clc1cccc(CNc2nc(-c3ccccn3)nnc2-c2ccccc2)c1,x,x,1,x,5,x,x,x
CC(C)Sc1ncc(S(=O)(=O)c2ccccc2)c(=O)[nH]1,57*,-2,0,3,0,1,9,4
COc1ccc(CNC(=O)CCSCc2cccc(Cl)c2)cc1,4,0,-1,-3,-3,5,x,x
O=C(CCNC(=O)C1CCN(S(=O)(=O)c2ccccc2)CC1)NCc1ccc(Cl)cc1,63*,-2,7,-2,-1,3,22,-12
COC(=O)[C@]12C[C@H](CC(=O)NCCCCc3ccccc3)C(=O)N(CCc3ccc(OC)c(OC)c3)C1=C[C@H](C(C)C)O[C@@H]2C1CC1,x,x,1,x,2,x,x,x
O=C1/C(=C/c2ccccn2)COc2ccccc21,24,24,0,0,4,8,x,x
Cc1ccc(SCC(=O)NC(=O)NC2CCCC2)c(C)c1,64*,4,-2,2,-1,4,-4,-6
COc1ccc(-c2nn(-c3ccccc3)cc2/C=C(\C#N)S(=O)(=O)c2ccccc2)cc1OC,78*,-8,4,3,1,6,22,-3
Cc1cccc(NC(=O)[C@@H]2CC(=O)O[C@@H]2c2ccccc2)c1C,x,x,2,x,5,x,x,x
CCn1c(=O)n(CC)c2cc(N3CCCC3)c(NC(=O)c3ccccc3C)cc21,4,12,23*,0,9,-6,21,-1
Cc1nc2ccc(C(=O)N3CCN(C(=O)C(Cl)Cl)CC3)cc2n1C1CCCC1,x,x,-1,x,0,x,x,x
CCCCSC(=S)N(C)C1CCS(=O)(=O)C1 (centres undefined),98*,-12,1,0,2,-1,-10,2
C#CC[N+](C)(C)CCCCCCCC,-10,6,8,5,8,-4,x,x
Cc1nn(-c2ccccn2)c2c1C(c1ccsc1)C1=C(CCCC1=O)N2 (centres undefined),105*,16,3,2,4,2,-12,3
CCCCCCNC(=O)C1CSCCS(=O)(=O)N1Cc1ccc(F)cc1 (centres undefined),x,x,0,x,-10,x,x,x
O=C(N/N=C/c1cccc([N+](=O)[O-])c1)C1COc2ccccc2O1 (centres undefined),58*,6,2,2,1,-10,-5,1
CCn1c(C)nc2cc(C(=O)NNC(=O)Nc3ccc(Cl)cc3)ccc21,57*,0,0,6,-6,7,-13,0
O=C(Cc1ccc(F)cc1)N1CCC2(CC1)NCCc1[nH]cnc12,56*,-2,-4,-1,-1,-4,3,-4
